According to ChEMBL document CHEMBL4390684, “The synthesis of 4,6-diaryl-2-pyridones and their bioactivation in CYP1 expressing breast cancer cells” (Bioorg Med Chem Lett, 2019):

Assays:
MCF7 [1] = assay: Antiproliferative activity against […]-induced ER positive human MCF7 cells expressing CYP1A1 assessed as reduction in cell viability after 96 hrs by MTT assay; format: functional, cell-based; conditions: MCF7, 96 h
Procedure, shortened: (§1)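 Antiproliferative IC50 values were determined in MCF-7, MDA-MB-468, TCDD-treated MCF-7 (high CYP1A1 expression) and non-tumour MCF-10A breast cells. Each value is the mean of two independent experiments run in quadruplicate.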

Cytochrome P450 1A1 [2] = molecular target: T1, Cytochrome P450 1A1 (Homo sapiens, UniProt P04798); assay: Drug metabolism in supersomes expressing human CYP1A1 and coexpressing NADPH reductase assessed as CYP1A1-mediated drug metabolism by measuring retention time at 10 uM in the presence of NADPH measured at 5 mins interval for 25 mins by reverse phase HPLC method; format: ADME; conditions: recombinant enzyme
T1 sequence (P04798 whole entry): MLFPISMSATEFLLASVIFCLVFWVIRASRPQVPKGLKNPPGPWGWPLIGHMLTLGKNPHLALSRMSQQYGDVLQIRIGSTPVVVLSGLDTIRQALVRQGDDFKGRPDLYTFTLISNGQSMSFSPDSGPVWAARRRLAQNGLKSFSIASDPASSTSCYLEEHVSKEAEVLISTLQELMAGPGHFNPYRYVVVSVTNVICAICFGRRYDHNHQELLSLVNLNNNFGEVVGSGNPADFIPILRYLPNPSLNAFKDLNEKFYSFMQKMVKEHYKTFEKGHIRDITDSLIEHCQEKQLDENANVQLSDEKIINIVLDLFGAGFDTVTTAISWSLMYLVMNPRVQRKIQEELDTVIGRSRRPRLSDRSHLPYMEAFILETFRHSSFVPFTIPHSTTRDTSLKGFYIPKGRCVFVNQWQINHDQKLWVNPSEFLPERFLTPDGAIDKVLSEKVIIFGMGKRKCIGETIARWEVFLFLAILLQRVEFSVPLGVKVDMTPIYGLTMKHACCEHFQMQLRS
Procedure, shortened: (§2)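 Substrate was incubated with insect-cell Supersomes expressing human CYP1A1 or CYP1B1 plus NADPH reductase, at 20 pmol/mL CYP. Controls used non-CYP Supersomes, or omitted the compound, NADPH or active enzyme. Duplicate samples were taken every 5 min and quenched with ice-cold acetonitrile. After centrifugation, the supernatant was analysed by reverse-phase HPLC for parent depletion (half-life) and metabolite peaks.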

MCF7 [3] = assay: Activation factor, ratio of antiproliferative IC50 of ER positive human MCF7 cells expressing low level of CYP to antiproliferative IC50 of […]-induced ER positive human MCF7 cells expressing CYP1A1; format: functional
[4] = Selectivity index, ratio of IC50 for human MCF10A cells to IC50 for human MDA-MB-468 cells expressing CYP1A1 and CYP1B1; format: toxicity; conditions: read-out: Ratio IC50
MDA-MB-468 [5] = assay: Antiproliferative activity against ER negative human MDA-MB-468 cells expressing CYP1A1 and CYP1B1 assessed as reduction in cell viability measured after 96 hrs by MTT assay; format: functional, cell-based; conditions: MDA-MB-468, 96 h; procedure, shortened: as §1
Cytochrome P450 1B1 [6] = molecular target: T2, Cytochrome P450 1B1 (Homo sapiens, UniProt Q16678); assay: Drug metabolism in supersomes expressing human CYP1B1 and coexpressing NADPH reductase assessed as CYP1B1-mediated drug metabolism by measuring retention time at 10 uM in the presence of NADPH measured at 5 mins interval for 25 mins by reverse phase HPLC method; format: ADME; conditions: recombinant enzyme; procedure, shortened: as §2
T2 sequence (Q16678 whole entry): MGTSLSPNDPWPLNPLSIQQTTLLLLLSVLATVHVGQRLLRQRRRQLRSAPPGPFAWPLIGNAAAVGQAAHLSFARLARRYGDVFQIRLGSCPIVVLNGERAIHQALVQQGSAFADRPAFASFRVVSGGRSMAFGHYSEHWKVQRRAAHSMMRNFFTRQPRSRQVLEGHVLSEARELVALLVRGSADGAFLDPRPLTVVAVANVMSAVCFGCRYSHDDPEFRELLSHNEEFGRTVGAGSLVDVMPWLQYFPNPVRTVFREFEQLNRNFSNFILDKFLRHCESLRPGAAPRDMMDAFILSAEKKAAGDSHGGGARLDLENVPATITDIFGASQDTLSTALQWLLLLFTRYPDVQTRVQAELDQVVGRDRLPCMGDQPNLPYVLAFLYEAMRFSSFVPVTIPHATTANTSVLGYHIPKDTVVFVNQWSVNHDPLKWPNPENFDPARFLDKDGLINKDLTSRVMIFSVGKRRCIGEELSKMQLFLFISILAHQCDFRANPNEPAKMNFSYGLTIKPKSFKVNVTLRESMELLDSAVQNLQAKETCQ

MCF7 [7] = assay: Antiproliferative activity against ER positive human MCF7 cells expressing low level of CYP assessed as reduction in cell viability measured after 96 hrs by MTT assay; format: functional, cell-based; conditions: MCF7, 96 h; procedure, shortened: as §1
MCF-10A [8] = assay: Cytotoxicity against human MCF10A cells assessed as reduction in cell viability after 96 hrs by MTT assay; format: cell-based; procedure, shortened: as §1
MDA-MB-468 [9] = assay: Antiproliferative activity against ER negative human MDA-MB-468 cells expressing CYP1A1 and CYP1B1 assessed as reduction in cell viability in presence of CYP 1 inhibitor alpha-naphthoflavone at 1 uM measured after 96 hrs by MTT assay; format: functional, cell-based; conditions: MDA-MB-468, 96 h
CYP1B1 = molecular target: T3, CYP1B1 (Homo sapiens, UniProt Q16678); assay: Drug metabolism in supersomes expressing human CYP1B1 and coexpressing NADPH reductase assessed as CYP1B1-mediated drug metabolism by measuring compound half life at 10 uM in the presence of NADPH measured at 5 mins interval for 25 mins by reverse phase HPLC analysis; format: ADME; procedure, shortened: as §2
T3 sequence (Q16678 whole entry): T2 sequence (Q16678 whole entry)

MCF-10A [10] = assay: Antiproliferative activity against human MCF10A cells assessed as reduction in cell viability in presence of CYP 1 inhibitor alpha-naphthoflavone at 1 uM measured after 96 hrs by MTT assay
CYP1A1 = molecular target: T4, CYP1A1 (Homo sapiens, UniProt P04798); assay: Drug metabolism in supersomes expressing human CYP1A1 and coexpressing NADPH reductase assessed as CYP1A1-mediated drug metabolism by measuring compound half life at 10 uM in the presence of NADPH measured at 5 mins interval for 25 mins by reverse phase HPLC analysis; format: ADME; procedure, shortened: as §2
T4 sequence (P04798 whole entry): T1 sequence (P04798 whole entry)

MCF7 [11] = assay: Antiproliferative activity against […]-induced ER positive human MCF7 cells expressing CYP1A1 assessed as reduction in cell viability in presence of CYP 1 inhibitor alpha-naphthoflavone measured after 96 hrs by MTT assay; format: functional, cell-based; conditions: MCF7, 96 h
Cytochrome P450 1B1 [12] = molecular target: T2, Cytochrome P450 1B1; assay: Drug metabolism in supersomes expressing human CYP1B1 and coexpressing NADPH reductase assessed as CYP1B1-mediated second metabolite retention time at 10 uM in the presence of NADPH measured at 5 mins interval for 25 mins by reverse phase HPLC method; format: ADME; conditions: recombinant enzyme; procedure, shortened: as §2
Cytochrome P450 1B1 [13] = molecular target: T2, Cytochrome P450 1B1; assay: Drug metabolism in supersomes expressing human CYP1B1 and coexpressing NADPH reductase assessed as CYP1B1-mediated 4-(3,4-Dihydroxyphenyl)-6-(2,4-dimethoxyphenyl)-1H-pyridin-2-one formation at 10 uM in the presence of NADPH measured at 5 mins interval for 25 mins by reverse phase HPLC method; format: ADME; conditions: recombinant enzyme; procedure, shortened: as §2
Cytochrome P450 1A1 [14] = molecular target: T1, Cytochrome P450 1A1; assay: Drug metabolism in supersomes expressing human CYP1A1 and coexpressing NADPH reductase assessed as CYP1A1-mediated 4-(3,4-Dihydroxyphenyl)-6-(2,4-dimethoxyphenyl)-1H-pyridin-2-one formation at 10 uM in the presence of NADPH measured at 5 mins interval for 25 mins by reverse phase HPLC method; format: ADME; conditions: recombinant enzyme; procedure, shortened: as §2
MCF7 [15] = assay: Antiproliferative activity against ER positive human MCF7 cells expressing low level of CYP assessed as reduction in cell viability in presence of CYP 1 inhibitor alpha-naphthoflavone at 1 uM measured after 96 hrs by MTT assay; format: functional, cell-based; conditions: MCF7, 96 h

Row | Structure (SMILES) | IC50 (MCF7 [1]) | Retention_time (Cytochrome P450 1A1 [2]) | IC50 (MDA-MB-468 [5]) | Retention_time (Cytochrome P450 1B1 [6]) | IC50 (MCF7 [7]) | IC50 (MDA-MB-468 [9]) | half-life at 10 µM (CYP1B1) | half-life at 10 µM (CYP1A1) | IC50 (MCF7 [11]) | Retention_time (Cytochrome P450 1B1 [12]) | Drug metabolism (Cytochrome P450 1B1 [13]) | Drug metabolism (Cytochrome P450 1A1 [14]) | IC50 (MCF7 [15]) | Ratio IC50 (MCF7 [3]) | selectivity ratio [4] | IC50 (MCF-10A [8]) | IC50 (MCF-10A [10])
1 | COc1ccc(-c2cc(-c3ccc4c(c3)OCO4)cc(=O)[nH]2)cc1 | > 100000 nM |  | 1000 nM |  | > 100000 nM |  |  |  |  |  |  |  |  |  | > 100 | > 100000 nM | 
2 | CCCOc1ccc(-c2cc(-c3ccc(OC)c(OC)c3)[nH]c(=O)c2)cc1 | 20000 nM |  | 180 nM |  | 60000 nM |  |  |  |  |  |  |  |  | 3 | 389 | 70000 nM | 
3 | COc1ccc(-c2cc(-c3ccc4c(c3)OCO4)cc(=O)[nH]2)c(OC)c1 | 1800 nM |  | 40 nM |  | 9000 nM | > 100000 nM | 30.1 min | 12.9 min | 9000 nM | 9.22 min | Metabolite_Detected | Metabolite_Detected | 12000 nM | 5 | 1000 | 40000 nM | > 100000 nM
4 | COc1ccccc1-c1cc(-c2ccc3c(c2)OCO3)cc(=O)[nH]1 | 3500 nM |  | 700 nM |  | 7000 nM |  |  |  |  |  |  |  |  | 2 | 40 | 28000 nM | 
5 | CCCOc1ccc(-c2cc(-c3ccc(OC)cc3OC)[nH]c(=O)c2)cc1 | 9000 nM |  | 400 nM |  | 45000 nM |  |  |  |  |  |  |  |  | 5 | 125 | 50000 nM | 
6 | COc1ccc(/C=C\c2cc(OC)c(OC)c(OC)c2)cc1O [COMBRETASTATIN A4] | 2 nM |  | 3 nM |  |  |  |  |  |  |  |  |  |  | 1 | 0.53 | 1.6 nM | 

The next lines start with results.

Row | IC50 (MCF7 [1]) | Retention_time (Cytochrome P450 1A1 [2]) | IC50 (MDA-MB-468 [5]) | Retention_time (Cytochrome P450 1B1 [6]) | IC50 (MCF7 [7]) | IC50 (MDA-MB-468 [9]) | half-life at 10 µM (CYP1B1) | half-life at 10 µM (CYP1A1) | IC50 (MCF7 [11]) | Retention_time (Cytochrome P450 1B1 [12]) | Drug metabolism (Cytochrome P450 1B1 [13]) | Drug metabolism (Cytochrome P450 1A1 [14]) | IC50 (MCF7 [15]) | Structure (SMILES) | Ratio IC50 (MCF7 [3]) | selectivity ratio [4] | IC50 (MCF-10A [8]) | IC50 (MCF-10A [10])
7 | 700 nM | 10.48 min | 500 nM | 10.48 min | 1500 nM |  |  |  |  |  |  |  |  | COc1ccc(-c2cc(-c3ccc(O)c(O)c3)cc(=O)[nH]2)c(OC)c1 | 2.1 | 3 | 1500 nM | 
8 | 400 nM |  | 500 nM |  | 1000 nM |  |  |  |  |  |  |  |  | COc1ccc(-c2cc(-c3ccc(OC)c(OC)c3)cc(=O)[nH]2)c(OC)c1 | 2.5 | 100 | 50000 nM | 
9 | 200 nM |  | 50000 nM |  | > 100000 nM |  |  |  |  |  |  |  |  | COc1cc(-c2cc(-c3ccc4c(c3)OCO4)cc(=O)[nH]2)cc(OC)c1OC | >500 | > 2 | > 100000 nM | 
10 | 800 nM |  | 800 nM |  | 1600 nM |  |  |  |  |  |  |  |  | O=c1cc(-c2ccc3c(c2)OCO3)cc(-c2ccccc2)[nH]1 | 2 | 3.1 | 2500 nM | 
